Assay results reported in ChEMBL document CHEMBL1129929, “Analogues of methotrexate in rheumatoid arthritis. 1. Effects of 10-deazaaminopterin analogues on type II collagen-induced arthritis in mice” (J Med Chem, 1997).

What was measured:
[1] = system: Mus musculus; test: Incidence of disease(mouse type II collagen arthritis) was scored as the percentage of animals within each experimental group that exhibited joint or limb inflammation on day 44 at intraperitoneal of dose 5 mg/kg; assay type: functional
Method in brief: (§1)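 DBA/1 mice were immunized with bovine type II collagen (modified Courtenay method), with a collagen booster on day 21. Compounds were given ip starting 2 days before the first collagen challenge and every 2 days thereafter. Incidence was the percentage of animals per group with joint or limb inflammation, scored on days 23, 30, 37 and 44.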

[2] = system: Mus musculus; test: Tested for antiinflammatory activity on mouse type II collagen arthritis as Paw swelling* of all animals in each group on day 23 at intraperitoneal dose of 2.25 mg/kg; assay type: functional
Method in brief: (§2)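 DBA/1 mice immunized with bovine type II collagen (Courtenay method, modified), antigen booster at day 21. Compounds given ip from 2 days before the first collagen challenge, then every 2 days. Hind paw dimensions (mm) measured for both limbs of all animals, expressed as mean ± SD. Eight mice per dose; untreated controls pooled from four experiments (48 animals).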

[3] = system: Mus musculus; test: Incidence of disease(mouse type II collagen arthritis) was scored as the percentage of animals within each experimental group that exhibited joint or limb inflammation on day 37 at intraperitoneal of dose 5 mg/kg; assay type: functional; method in brief: as §1
[4] = system: Mus musculus; test: Tested for antiinflammatory activity on mouse type II collagen arthritis as Paw swelling* of all animals in each group on day 23 at intraperitoneal dose of 12 mg/kg; assay type: functional; method in brief: as §2
[5] = system: Mus musculus; test: Tested for antiinflammatory activity on mouse type II collagen arthritis as Paw swelling* of all animals in each group on day 30 at intraperitoneal dose of 1.25 mg/kg; assay type: functional; method in brief: as §2
[6] = system: Mus musculus; test: Tested for antiinflammatory activity on mouse type II collagen arthritis as Paw swelling* of all animals in each group onn day 44 at intraperitoneal dose of 2.25 mg/kg; assay type: functional; method in brief: as §2
[7] = system: Mus musculus; test: Tested for antiinflammatory activity on mouse type II collagen arthritis as Paw swelling* of all animals in each group on day 44 at intraperitoneal dose of 12 mg/kg; assay type: functional; method in brief: as §2
[8] = system: Mus musculus; test: Incidence of disease(mouse type II collagen arthritis) was scored as the percentage of animals within each experimental group that exhibited joint or limb inflammation on day 30 at intraperitoneal of dose 2.5 mg/kg; assay type: functional; method in brief: as §1
[9] = system: Mus musculus; test: Incidence of disease(mouse type II collagen arthritis) was scored as the percentage of animals within each experimental group that exhibited joint or limb inflammation on day 23 at intraperitoneal dose of 5 mg/kg; assay type: functional; method in brief: as §1
[10] = system: Mus musculus; test: Tested for antiinflammatory activity on mouse type II collagen arthritis as Paw swelling* of all animals in each group on day 37 at intraperitoneal dose of 2.25 mg/kg; assay type: functional; method in brief: as §2
[11] = system: Mus musculus; test: Tested for antiinflammatory activity on mouse type II collagen arthritis as Paw swelling* of all animals in each group on day 37 at intraperitoneal dose of 5 mg/kg; assay type: functional; method in brief: as §2
[12] = system: Mus musculus; test: Tested for antiinflammatory activity on mouse type II collagen arthritis as Paw swelling* of all animals in each group on day 30 at intraperitoneal dose of 2.25 mg/kg; assay type: functional; method in brief: as §2
[13] = system: Mus musculus; test: Incidence of disease(mouse type II collagen arthritis) was scored as the percentage of animals within each experimental group that exhibited joint or limb inflammation on day 37 at intraperitoneal of dose 1.25 mg/kg; assay type: functional; method in brief: as §1
[14] = system: Mus musculus; test: Tested for antiinflammatory activity on mouse type II collagen arthritis as Paw swelling* of all animals in each group on day 23 at intraperitoneal dose of 1.25 mg/kg; assay type: functional; method in brief: as §2
[15] = system: Mus musculus; test: Incidence of disease(mouse type II collagen arthritis) was scored as the percentage of animals within each experimental group that exhibited joint or limb inflammation on day 37 at intraperitoneal of dose 2.5 mg/kg; assay type: functional; method in brief: as §1
[16] = system: Mus musculus; test: Incidence of disease(mouse type II collagen arthritis) was scored as the percentage of animals within each experimental group that exhibited joint or limb inflammation on day 44 at intraperitoneal of dose 12 mg/kg; assay type: functional; method in brief: as §1
[17] = Concentration required to inhibit the growth of chang liver cells; assay type: functional; settings: Homo sapiens
[18] = system: Mus musculus; test: Incidence of disease(mouse type II collagen arthritis) was scored as the percentage of animals within each experimental group that exhibited joint or limb inflammation on day 23 at intraperitoneal of dose 12 mg/kg; assay type: functional; method in brief: as §1
[19] = system: Mus musculus; test: Incidence of disease(mouse type II collagen arthritis) was scored as the percentage of animals within each experimental group that exhibited joint or limb inflammation on day 44 at intraperitoneal of dose 1.25 mg/kg; assay type: functional; method in brief: as §1
[20] = system: Mus musculus; test: Incidence of disease(mouse type II collagen arthritis) was scored as the percentage of animals within each experimental group that exhibited joint or limb inflammation on day 30 at intraperitoneal of dose 5 mg/kg; assay type: functional; method in brief: as §1
[21] = system: L1210; test: Concentration required to inhibit the growth of L1210 cells; assay type: functional, cell-based; settings: Mus musculus
[22] = system: Mus musculus; test: Incidence of disease(mouse type II collagen arthritis) was scored as the percentage of animals within each experimental group that exhibited joint or limb inflammation on day 30 at intraperitoneal of dose 1.25 mg/kg; assay type: functional; method in brief: as §1
[23] = system: Mus musculus; test: Incidence of disease(mouse type II collagen arthritis) was scored as the percentage of animals within each experimental group that exhibited joint or limb inflammation on day 37 at intraperitoneal of dose 12 mg/kg; assay type: functional; method in brief: as §1
[24] = system: Mus musculus; test: Tested for antiinflammatory activity on mouse type II collagen arthritis as Paw swelling* of all animals in each group on day 23 at intraperitoneal dose of 5 mg/kg; assay type: functional; method in brief: as §2
[25] = system: Mus musculus; test: Incidence of disease(mouse type II collagen arthritis) was scored as the percentage of animals within each experimental group that exhibited joint or limb inflammation on day 23 at intraperitoneal dose of 1.25 mg/kg; assay type: functional; method in brief: as §1
[26] = system: Mus musculus; test: Tested for antiinflammatory activity on mouse type II collagen arthritis as Paw swelling* of all animals in each group on day 30 at intraperitoneal dose of 12 mg/kg; assay type: functional; method in brief: as §2
[27] = system: Mus musculus; test: Tested for antiinflammatory activity on mouse type II collagen arthritis as Paw swelling* of all animals in each group on day 37 at intraperitoneal dose of 12 mg/kg; assay type: functional; method in brief: as §2
[28] = system: Mus musculus; test: Incidence of disease(mouse type II collagen arthritis) was scored as the percentage of animals within each experimental group that exhibited joint or limb inflammation on day 30 at intraperitoneal of dose 12 mg/kg; assay type: functional; method in brief: as §1
[29] = system: Mus musculus; test: Tested for antiinflammatory activity on mouse type II collagen arthritis as Paw swelling* of all animals in each group on day 44 at intraperitoneal dose of 5 mg/kg; assay type: functional; method in brief: as §2
[30] = system: Mus musculus; test: Incidence of disease(mouse type II collagen arthritis) was scored as the percentage of animals within each experimental group that exhibited joint or limb inflammation on day 44 at intraperitoneal of dose 2.5 mg/kg; assay type: functional; method in brief: as §1
[31] = system: Mus musculus; test: Tested for antiinflammatory activity on mouse type II collagen arthritis as Paw swelling* of all animals in each group on day 30 at intraperitoneal dose of 5 mg/kg; assay type: functional; method in brief: as §2
[32] = system: Mus musculus; test: Incidence of disease(mouse type II collagen arthritis) was scored as the percentage of animals within each experimental group that exhibited joint or limb inflammation on day 23 at intraperitoneal dose of 2.5 mg/kg; assay type: functional; method in brief: as §1
[33] = system: Mus musculus; test: Incidence of disease(mouse type II collagen arthritis) was scored as the percentage of animals within each experimental group that exhibited joint or limb inflammation on day 44 at intraperitoneal of dose 18 mg/kg; assay type: functional; method in brief: as §1
[34] = system: Mus musculus; test: Tested for antiinflammatory activity on mouse type II collagen arthritis as Paw swelling* of all animals in each group on day 37 at intraperitoneal dose of 18 mg/kg; assay type: functional; method in brief: as §2
[35] = system: Mus musculus; test: Incidence of disease(mouse type II collagen arthritis) was scored as the percentage of animals within each experimental group that exhibited joint or limb inflammation on day 37 at intraperitoneal of dose 18 mg/kg; assay type: functional; method in brief: as §1
[36] = system: Mus musculus; test: Tested for antiinflammatory activity on mouse type II collagen arthritis as Paw swelling* of all animals in each group on day 30 at intraperitoneal dose of 18 mg/kg; assay type: functional; method in brief: as §2
[37] = system: Mus musculus; test: Tested for antiinflammatory activity on mouse type II collagen arthritis as Paw swelling* of all animals in each group on day 23 at intraperitoneal dose of 18 mg/kg; assay type: functional; method in brief: as §2
[38] = system: Mus musculus; test: Incidence of disease(mouse type II collagen arthritis) was scored as the percentage of animals within each experimental group that exhibited joint or limb inflammation on day 30 at intraperitoneal of dose 18 mg/kg; assay type: functional; method in brief: as §1
[39] = system: Mus musculus; test: Tested for antiinflammatory activity on mouse type II collagen arthritis as Paw swelling* of all animals in each group on day 44 at intraperitoneal dose of 18 mg/kg; assay type: functional; method in brief: as §2
[40] = system: Mus musculus; test: Incidence of disease(mouse type II collagen arthritis) was scored as the percentage of animals within each experimental group that exhibited joint or limb inflammation on day 23 at intraperitoneal dose of 18 mg/kg; assay type: functional; method in brief: as §1

CCC(Cc1cnc2nc(N)nc(N)c2n1)c1ccc(C(=O)NC(CCC(=O)O)C(=O)O)cn1 (stereo not given)
Animals [1]: 88%
Paw swelling [2]: 2.15 mm
Animals [3]: 75%
Paw swelling [4]: 2.21 mm
Paw swelling [5]: 2.24 mm
Paw swelling [6]: 2.75 mm
Paw swelling [7]: 2.86 mm
Animals [8]: 25%
Animals [9]: 12%
Paw swelling [10]: 2.75 mm
Paw swelling [11]: 2.56 mm
Paw swelling [12]: 2.18 mm
Animals [13]: 75%
Paw swelling [14]: 2.17 mm
Animals [15]: 75%
Animals [16]: 100%
IC50 [17]: 35 nM
Animals [18]: 12%
Animals [19]: 100%
Animals [20]: 63%
IC50 [21]: 268 nM
Animals [22]: 38%
Animals [23]: 88%
Paw swelling [24]: 2.15 mm
Animals [25]: 12%
Paw swelling [26]: 2.2 mm
Paw swelling [27]: 2.59 mm
Animals [28]: 25%
Paw swelling [29]: 3.09 mm
Animals [30]: 75%
Paw swelling [31]: 2.32 mm
Animals [32]: 0%

Nc1nc(N)c2nc(CCc3ccc(C(=O)NC(CCC(=O)O)C(=O)O)s3)cnc2n1 (stereo not given)
Animals [33]: 25%
Paw swelling [34]: 2.26 mm
Paw swelling [4]: 2.15 mm
Animals [35]: 38%
Paw swelling [7]: 2.58 mm
Paw swelling [36]: 2.16 mm
Paw swelling [37]: 2.14 mm
Animals [38]: 0%
Animals [16]: 50%
IC50 [17]: 3.1 nM
Animals [18]: 0%
IC50 [21]: 8.1 nM
Paw swelling [39]: 2.38 mm
Animals [23]: 50%
Animals [40]: 0%
Paw swelling [26]: 2.15 mm
Paw swelling [27]: 2.28 mm
Animals [28]: 0%
